Compound activity deposited in PubChem by several laboratories.
This is a sample that favours compounds with a hit; in the whole collection about 2.2% have one here.
Granule exo inh: blocks lytic granule exocytosis. TALL-104 LAMP-1 surface exposure, flow cytometry; cells stimulated with thapsigargin and PMA. inhibition, % at 10 µM. hit rate 0.66% among 360,000;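 active means inhibition above about 55%, limit read from the data; inconclusive means no clear call, values can overlap the other calls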
Myeloid diff MLP: compounds promoting myeloid differentiation; ER-HoxA9 myeloid progenitors, lysozyme-GFP differentiation, flow cytometry; calls only at 10 µM; hit rate 1% among 360,000; AID 624256;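 active means normalized GFP-positive differentiation at or above the plate's own cutoff, the solvent-only control mean plus 3 SD; inconclusive means no clear call, values can overlap the other calls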;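 further: cells exposed to compound for four days before flow analysis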
CSN inh: inhibitors of human CSN-mediated cullin deneddylation; hit rate 0.38% among 360,000; Purified CSN, SCF-Nedd8-OG deneddylation, fluorescence polarization; inhibition, % at 12.5 µM; Q92905;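 active means pattern-corrected inhibition above about 35%, with an unprinted fluorescence ratio check between 0.5 and 1.5, limit read from the data, passing the limit was not always enough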
Target sequence (Q92905 whole entry, looked up, one chain of several): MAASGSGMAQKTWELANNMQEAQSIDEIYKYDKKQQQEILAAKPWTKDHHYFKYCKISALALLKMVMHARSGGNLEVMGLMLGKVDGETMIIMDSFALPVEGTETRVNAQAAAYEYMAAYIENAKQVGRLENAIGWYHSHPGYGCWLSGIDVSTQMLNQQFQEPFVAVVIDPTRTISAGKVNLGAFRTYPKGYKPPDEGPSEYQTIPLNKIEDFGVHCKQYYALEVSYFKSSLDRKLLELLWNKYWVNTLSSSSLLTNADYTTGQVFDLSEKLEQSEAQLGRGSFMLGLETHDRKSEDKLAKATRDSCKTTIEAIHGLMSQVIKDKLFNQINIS
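Assay system: Purified human Csn5 enzyme expressed in HEK293T cells | Amount: Enzyme 0.24 nM | Measured by: Fluorescence polarization readout | Medium: Tris/NaCl/DTT buffer, pH 7.5 | Compound dosing: One concentration, 12.5 µM, 0.25% DMSO | Times: 90 min incubation of compound, enzyme and substrate at room temperature | Control set: no-enzyme wells high, enzyme-with-substrate wells low | Read-out: % inhibition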
HNF4A DNA FP: change in binding of human HNF4 alpha to DNA; HNF4a-FITC DNA binding, fluorescence polarization, 1 h; activity change, % at 10 µM; AID 1224865; hit rate 0.3% among 360,000; in the data active means activity change above about 30%, passing the limit was not always enough
Each line names hits and unclear results; the compound was inactive in the other large screens.

Cc1ccc(C)n1/N=C1/NC(=O)CS1	CSN inh 46
COc1ccc(Cl)cc1C(=O)n1cnc2ccccc21	none
COc1ccc(C2c3ccc(O)cc3Oc3ncn4nc(-c5cccnc5)nc4c32)cc1OC (centres undefined)	Myeloid diff MLP active
COc1ccc(CCNC(=O)C23CN(Cc4ccccc4)CC2C(c2cccc([N+](=O)[O-])c2)=NO3)cc1 (centres undefined)	none
COc1ccc(C(=O)NC(=S)Nc2ccc3c4c(cccc24)CC3)cc1OC	none
CC(=O)Nc1ccccc1C(=O)C(=O)Nc1ccc(C(=O)NCC2CCCO2)cc1 (centres undefined)	Myeloid diff MLP active
Cc1ccc(O)c(NC(=O)c2ccc3c(c2)C(=O)N(Cc2cccnc2)C3=O)c1	Myeloid diff MLP active
Cc1ccccc1OCc1nnc(SCC(=O)Nc2ccc3nc(SCC(=O)NC(C)(C)C)sc3c2)n1C	Granule exo inh 77
CCOC(=O)C1CCN(c2cc(=O)n(C3CCCCC3)c(=O)[nH]2)CC1	HNF4A DNA FP 39.9
O=Nc1c(O)c2ccccc2c2ccccc12	Myeloid diff MLP inconclusive
Cc1ccc(-c2ccc(/C=N/NC(N)=S)o2)cc1	Granule exo inh 103
CCOc1ccccc1NC(=O)c1ccccc1-c1ccccc1	none
COCCN(CCOC)Cc1cc(=O)oc2cc(C)c(Cl)cc12	none
CC(=O)Cc1cc(O)c2ccccc2c1OC(=O)c1ccc(Br)cc1	Myeloid diff MLP active
CCCC(=O)Nc1ccc(-c2nc3ncccc3o2)cc1	none
O=C(CSc1nc2ncc(Cl)cc2[nH]1)c1c[nH]c2ccccc12	Myeloid diff MLP active
O=c1[nH][nH]c2cc([N+](=O)[O-])ccc12	none
COC1=C(Nc2ccc(O)cc2)C(=O)c2ccccc2C1=O	Myeloid diff MLP active
Cc1cc(C)c(NC(=O)c2ccc3c(c2)C(=O)N(Cc2cccnc2)C3=O)c(C)c1	none
CC(CC1C(C#N)=C(N)SC(N)=C1C#N)c1ccccc1 (centres undefined)	CSN inh 58
O=C1NC(=O)c2cc(Br)cc3cccc1c23	none
COc1cc(C2C(C(C)=O)=C(O)C(=O)N2c2ccc(Br)cn2)ccc1O (centres undefined)	none
O=C(CN1CCN(c2ccc(F)cc2)CC1)NCc1ccc(Cl)cc1	none
CCn1c(C)c(C(=O)c2ccccc2)c(C#N)c1C(=O)O	none (no result: Myeloid diff MLP)
Cn1cncc1C#Cc1ccc2cc(C3(O)CCCCC3)oc(=O)c2c1	CSN inh 36.2
Cc1cc(/C=C2\NC(=S)N(C)C2=O)ccc1N1CCCC1	Myeloid diff MLP active
NNc1nc2c(-c3ccc(Cl)cc3)nnn2c2ccccc12	Myeloid diff MLP active, HNF4A DNA FP 39
O=C(c1ccoc1)N1CCN(c2cc(-c3cccc(F)c3)nc3cc(-c4cccc(Cl)c4)nn23)CC1	none
C#CCOCCOCCOCCNc1nc(N2CCN(C(=O)[C@H](CCC(=O)O)n3cc([C@@H](N)[C@H](C)CC)nn3)CC2)nc(N2CCN(C(=O)[C@H](CCC(=O)O)n3cc([C@@H](N)CCSC)nn3)CC2)n1	none
NC(=O)c1sc2nc(-c3ccccc3)ccc2c1N	Myeloid diff MLP active
COc1ccc(-c2[nH]ncc2N=Nc2ccccc2)cc1	none
NNC(=O)c1sc(-c2ccc(Cl)cc2)cc1N	Myeloid diff MLP active
COc1ccc(Cl)cc1NC(=O)C1Cc2cc(S(=O)(=O)N3CCCC3)ccc2N1C(C)=O (centres undefined)	none
C/C(=N/NC(=O)CNC(=O)C1COc2ccccc2O1)c1ccc([N+](=O)[O-])cc1 (centres undefined)	none
COCCNC(=O)c1cccc(NC(=O)C2=C(C)OCCS2)c1	none (no result: Myeloid diff MLP)
COc1ccc(C(=O)NC(=O)COC(=O)CCS(=O)(=O)c2ccc(C)cc2)cc1	none
Cc1cccc(N(C(=O)c2snc(C(N)=O)c2N)C(C(=O)NCC2CCCO2)c2ccc(N(C)C)cc2)c1C (centres undefined)	Granule exo inh 66.0
CCOc1ccc2c(c1)/C(=C(\C(Cl)=C(Cl)Cl)[N+](=O)[O-])N2	Myeloid diff MLP active
CCOC(=O)C1=C(CSc2nc3c(cc2C#N)CCC3)OC(N)=C(C#N)C1c1ccccc1 (centres undefined)	none
CCOc1ccc(/C(O)=C2/C(=O)C(=O)N(CCCN3CCOCC3)C2c2ccc(F)cc2)cc1C (centres undefined)	none
O=C(CN(Cc1ccc(Cl)cc1)C(=O)c1csnn1)NCc1ccc(F)cc1	none
C#CCOCCOCCOCCNc1nc(N2CCN(C(=O)[C@H]([C@@H](C)CC)n3cc(CCCCN)nn3)CC2)nc(N2CCN(C(=O)[C@H](CCCCN)n3cc(CC(C)O)nn3)CC2)n1 (some centres undefined)	Myeloid diff MLP active
CCCCCCSc1cc(-c2nc3cnccn3c2NCCCC)ccc1OC	none
CCOc1cc(C2NC(=O)c3ccccc3O2)ccc1OC (centres undefined)	none
